Test results published in the array DNA melting data of Ke et al. (doi:10.1101/2024.01.08.574731).

Assays:
[1] = folding enthalpy; higher = less favourable; fluorescence melt of hairpins on a sequencing array, two-state fit; conditions: sodium 0.088 M
In short: (§1)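 With Cy3 and quencher oligos annealed, library hairpins on a sequenced MiSeq flow cell were imaged for Cy3 fluorescence in 50 mM Na-HEPES pH 8.0, 25 mM NaCl, in 2.5 °C steps up to 60 °C. Melting temperature and folding enthalpy were derived from bootstrapped two-state fits of signals normalised to pre-quench Cy3 and to control constructs. Four replicates were combined by inverse variance, with fitted temperatures raised by 9.35 °C to match UV melts.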

[2] = melting temperature; fluorescence melt of hairpins on a sequencing array, two-state fit, raised by 9.35 °C to match UV melts; conditions: sodium 0.088 M
In short: as §1

Sequence | folding enthalpy [1] [kcal/mol] | Tm [2] [°C]
GGTAGAGGAAACTCTGCC ((.((((....)))).)) | -34.2 | 49.2
GGTAGCCCGAAAGGGACC (((..(((....)))))) | -12.6 | 33.6
GGTAGCGAAAGCTGCACC ((((((....)))..))) | -13.2 | 39
GGTAGCGAAAGCTGGACC ((((((....)))..))) | -12.6 | 37.4
GGTAGCGAAAGCTTAACC ((((((....)))..))) | -16.7 | 38.1
GGTAGCGCGAAAGCGACC (((..(((....)))))) | -13.3 | 40
GGTAGCGGAAACGCTGCC ((.((((....)))).)) | -37.9 | 62.5
GGTAGCGGAAACGCTGTC (..((((....))))..) | -13.4 | 34.8
GGTAGGACGAAAGTCACC (((..(((....)))))) | -15.5 | 35.8
GGTAGGGCGAAAGCCACC (((..(((....)))))) | -14 | 41.9
GGTAGGGGAAACCCTGTC (..((((....))))..) | -13.1 | 32.2
GGTAGTACGAAAGTAACC (((..(((....)))))) | -10.7 | 27.4
GGTAGTCGAAAGACACC (((.(((....)))))) | -20.1 | 50.4
GGTAGTGCGAAAGCAACC (((..(((....)))))) | -10.8 | 32
GGTAGTGGAAACACTACC (((((((....))))))) | -46.8 | 62.9
GGTAGTGGAAACATTGCC ((.(.((....)).).)) | -17.1 | 28.5
GGTAGTGGAAACGCTATC (.(((.(....).))).) | -15.7 | 30.8
GGTATACCGAAAGGTACC (((..(((....)))))) | -12.8 | 36.4
GGTATACGAAAGTAACC (((.(((....)))))) | -19.3 | 34.9
GGTATAGGAAACTATACC (((((((....))))))) | -42.4 | 52.1
GGTATATCGAAAGATACC (((..(((....)))))) | -16.3 | 33.6
GGTATCCGAAAGGAACC (((.(((....)))))) | -18.8 | 44.4
GGTATCCGAAAGGAGACC (((.(((....))).))) | -43 | 58.5

Sequence | folding enthalpy [1] [kcal/mol] | Tm [2] [°C]
GGTATCGAAAGATAGACC ((((((....)))..))) | -17 | 30.6
GGTATCGAAAGATCAACC ((((((....)))..))) | -12.9 | 27
GGTATCGAAAGATGACC ((((((....))).))) | -22.1 | 36.6
GGTATCGAAAGATTACC ((((((....))).))) | -24.9 | 37.7
GGTATCGGAAACGATATC (.(((((....))))).) | -24.1 | 45.7
GGTATCGGAAACGATGTC (..((((....))))..) | -18.5 | 31.9
GGTATGGGAAACTGTACC ((((..(....)..)))) | -21.9 | 36.1
GGTCACGAAAGTGCTACC ((((((....)))..))) | -15.6 | 36.3
GGTCACGAAAGTGGAACC ((((((....)))..))) | -18.3 | 40.5
GGTCACGAAAGTGGACC ((((((....))).))) | -29 | 55.3
GGTCACGAAAGTGTAACC ((((((....)))..))) | -18.3 | 39.6
GGTCACGAAAGTGTACC ((((((....))).))) | -25.6 | 51.5
GGTCACGCGAAAGCGACC (((..(((....)))))) | -14.2 | 47.4
GGTCACGGAAACACGACC ((((..(....)..)))) | -18.5 | 34.5
GGTCAGCCGAAAGGCACC (((..(((....)))))) | -11.4 | 38.3
GGTCAGGAAACTGACC ((((((....)))))) | -44.5 | 59.9
GGTCAGGGAAACCCAACC (((..((....))..))) | -9.32 | 29
GGTCAGGGAAACCCGACC ((((.((....)).)))) | -32.6 | 50.2
GGTCAGTCGAAAGACACC (((..(((....)))))) | -13.3 | 32.9
GGTCATCGAAAGATAACC (((.(((....))).))) | -26.8 | 39.4
GGTCATCGAAAGATTACC (((.(((....))).))) | -34.3 | 42.6
GGTCATGGAAACATGACC (((((((....))))))) | -51.8 | 65.5
